EP2 antag – inhibitors of human EP2 prostaglandin E2 receptor | P43116 | AID 1422 | inhibition, % at 25 µM | C6 glioma cells expressing human EP2, cAMP TR-FRET; cells stimulated with saturating PGE2 | hit rate 0.52% among 260,000;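 active = percent inhibition above 40 after rounding to a whole number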;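 also: rat C6 glioma host cells with rolipram phosphodiesterase inhibitor present; the protocol text gives 20 µM as final concentration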
NPY Y2 blocker – NPY-Y2 (human) receptor antagonism. inhibition, % at 2.7 µM. hit rate 0.99% among 140,000. P49146. AID 793. NPY-Y2 expressing cells, antagonist mode;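 also: 0% = vehicle with agonist challenge and 100% = reference antagonist with challenge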
Target sequence (P49146 whole entry, looked up): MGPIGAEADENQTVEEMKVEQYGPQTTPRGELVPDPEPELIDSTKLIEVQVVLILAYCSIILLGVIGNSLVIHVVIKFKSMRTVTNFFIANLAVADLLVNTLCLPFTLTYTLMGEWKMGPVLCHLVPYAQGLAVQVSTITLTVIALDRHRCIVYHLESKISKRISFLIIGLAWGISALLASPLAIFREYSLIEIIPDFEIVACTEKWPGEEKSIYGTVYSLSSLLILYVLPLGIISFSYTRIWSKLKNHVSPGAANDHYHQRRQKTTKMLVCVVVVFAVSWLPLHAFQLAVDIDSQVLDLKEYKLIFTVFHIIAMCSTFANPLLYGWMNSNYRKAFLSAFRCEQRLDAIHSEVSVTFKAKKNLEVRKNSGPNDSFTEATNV
EP2 modulator – modulators of human EP2 prostaglandin E2 receptor | P43116 | EP2-expressing cells, cAMP HTRF FRET, PGE2 co-stimulation | induction, % at 25 µM | hit rate 0.83% among 260,000;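 active = compounds whose cAMP rise, as percent of the full-agonist control response, exceeds 60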;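 also: rat C6 glioma line stably carrying human EP2 under a CMV promoter; the protocol text gives 20 µM as final concentration; 100% = response of wells given 1 µM PGE2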
NPY-Y1 PAM-ag – potentiators or agonists of human neuropeptide Y receptor Y1. P25929. NPY-Y1 expressing cells, potentiator/agonist activation. activation, % at 3.6 µM. hit rate 0.37% among 220,000; in the data active = activation above about 33%, passing the limit was not always enough;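 also: cells stimulated with NPY at EC10 then isoproterenol at EC100; 0% = low agonist plus stimulus and 100% = saturating agonist plus stimulus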
NPY-Y1 antag – blocks the human neuropeptide Y Y1 receptor | HEK293-CNG Y1 cells, membrane potential fluorescence; NPY at EC95, then isoproterenol | P25929 | hit rate 1% among 200,000 | inhibition, % at 3.6 µM;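 active = inhibition above the campaign mean inhibition of all tested compounds plus 3 SD, cut at about 20% in these data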;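 also: 0% = DMSO wells given NPY plus isoproterenol and 100% = isoproterenol alone without NPY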
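Material: Y1- and CNG-channel-expressing HEK293 cells / Probe or stimulus: NPY 25 nM then isoproterenol 1 µM plus Ro 20-1724 25 µM / Doses: 3.6 µM single dose, DMSO 0.4% / Schedule: compound incubation 1 h at room temperature, readout 45 min post-stimulation / Signal: membrane potential fluorescence / Benchmarks: isoproterenol-only wells as full block versus NPY-plus-isoproterenol wells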
NPY2 pot ag – human NPY-Y2 potentiation or agonism, primary screen; P49146; cells expressing NPY-Y2, potentiator/agonist read-out; activation, % at 3.6 µM; hit rate 0.45% among 220,000; AID 1359; in the data active = activation above about 27%;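 also: cells stimulated with NPY near EC25 plus isoproterenol at EC100; 0% = vehicle plus submaximal agonist and 100% = vehicle plus saturating agonist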
NPY1 antag conf – confirmation of human neuropeptide Y receptor Y1 antagonists; shares compounds with NPY-Y1 antag; HEK293-CNG NPY-Y1, membrane potential fluorescence, cAMP; NPY challenge against isoproterenol-raised cAMP; inhibition, % at 3.6 µM; hit rate 21% among 1,200; AID 1254; in the data active = inhibition above about 20%;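 also: 0% = vehicle with agonist plus stimulus and 100% = stimulus alone without agonist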
NPY-Y2 antag ct – counter-screen for NPY-Y1 antagonists: human NPY-Y2 antagonism. shares compounds with NPY-Y1 antag. HEK293 NPY-Y2 CNG membrane potential fluorescence; cells given NPY, then isoproterenol. inhibition, % at 3.6 µM. hit rate 28% among 1,200;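 also: 0% = DMSO with agonist challenge and 100% = reference antagonist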
Active calls of the source: *; nt = not tested or not shown. Most compounds without a hit are left out; they make up all but 2.8% or so of the library. Rule as the data show it, unless noted: active = inhibition above about 17%; inactive = the rest.

SMILES	EP2 antag	NPY Y2 blocker	EP2 modulator	NPY-Y1 PAM-ag	NPY-Y1 antag	NPY2 pot ag	NPY1 antag conf	NPY-Y2 antag ct
O=S(=O)(c1ccc2c(c1)OCCO2)N(Cc1ccc(F)cc1)Cc1nnc(-c2cccs2)o1	12	14	17	-5	45*	-16	14	8
COc1cccc(-n2nnc3c(=O)n(Cc4ccccc4F)cnc32)c1	6	12	2	-48	30*	-10	9	7
CCN(CC)CC(=O)Nc1sc2c(c1C(=O)c1ccccc1OC)CCC2	10	nt	54	16	23*	11	13	2
COc1ccccc1-c1ccc(NS(=O)(=O)c2cn(C)nc2C)cc1	6	nt	-21	nt	nt	nt	nt	nt
N#Cc1cn(Cc2ccccc2F)c2ccccc12	13	nt	46	nt	nt	nt	nt	nt
Cc1nc2c(-c3cccs3)c(C)nn2c(NCCN2CCOCC2)c1C	nt	nt	-20	nt	nt	nt	nt	nt
CCOc1ccc(S(=O)(=O)NCCC(=O)OCN2C(=O)c3ccccc3C2=O)cc1	6	1	20	11	-3	6	nt	nt
O=C(c1ccc(=O)[nH]c1)N(Cc1cccs1)C1(C(=O)NC2CCCC2)CCCCC1	6	0	22	6	5	8	nt	nt
Cc1ccc2cc3cc(C(=O)NCCCN4CCCCCC4)oc3nc2c1	nt	1	21	-15	1	-5	nt	nt
CC(C)NC(=O)c1onc(CSc2cccc3ccccc23)c1C(=O)O	18	10	19	-13	22*	-44	18	11
CCn1ccnc1CN1CCc2c([nH]c3ccccc23)C1CC(C)C (centres undefined)	11	nt	24	9	3	-9	nt	nt
Cc1nc(C(=O)Nc2cccc(Cl)c2Cl)nn1-c1cc(OC(C)C)c(Cl)cc1Cl	nt	10	-1	-137	20*	0	14	26*
CO/N=C\C(=N\Nc1ccc(OC)cc1)C(=O)c1ccccc1	11	11	62*	-63	23*	-23	6	9
Cc1nc(NCc2cccc(OCc3cccnc3)c2)nn1C	7	nt	-13	nt	nt	nt	nt	nt
COc1ccc(N(C(=O)C2CCCCC2)S(=O)(=O)c2cccc3cccnc23)cc1	6	nt	21	-2	31*	-7	21*	7
COc1cccc(NC(=O)NC(C)C2CC3CCC2C3)c1 (centres undefined)	7	nt	-42	-9	24*	-16	3	34*
CN(C)C(=O)CSc1nnc(Cc2ccccc2)n1Cc1ccco1	2	2	4	39	1	3	nt	nt
Cc1c(C(c2cc3c(cc2Br)OCO3)c2c(C)n(C)n(-c3ccccc3)c2=O)c(=O)n(-c2ccccc2)n1C	nt	6	14	13	29*	-15	3	8
COc1cccc(C(=O)Nc2sc(C(=O)Nc3ccccc3OC)c(C)c2C#N)c1	20	nt	-50	nt	nt	nt	nt	nt
COc1ccccc1NC(=O)N(Cc1cc2cc3c(cc2[nH]c1=O)OCCO3)CC1CCCO1 (centres undefined)	7	nt	-29	nt	nt	nt	nt	nt
O=C(NC(=S)NCc1ccccc1)c1ccc2c(c1)OCO2	5	9	2	-12	21*	-7	9	9
Clc1ccc2nc(N3CCNCC3)nc(-c3ccccc3)c2c1	11	8	nt	-80	26*	-10	19	20*
CCCC(C)C(=O)Nc1ccccc1C(=O)OCC (centres undefined)	12	3	19	-2	-2	5	nt	nt
FC(F)(F)c1nnc(-c2ccccc2)nc1Sc1ccc(Cl)cc1	7	0	42	4	-1	6	nt	nt
Cc1ccccc1OCc1nc2ccccc2c(=O)n1NC(=O)c1ccco1	10	4	33	-26	20*	-21	8	9
CCCOc1ccc(Cc2c(Cl)nc(SC)nc2OC)cc1	2	6	10	12	3	9	nt	nt
COc1cccc(-n2nc(C(=O)Nc3ccc4c(c3)OCO4)c3ccccc3c2=O)c1	7	3	-9	-19	6	-6	nt	nt

Screens as filed in PubChem.
